Compounds with a hit are over-represented: about 4.5% of the library has one in this group of screens.
OX1R antag-1: human HCRTR1 antagonism. CHO/OX1R cells, Fluo-8 calcium fluorescence, orexin A. inhibition, % at 5 µM. 330,000 tested, 0.43% active. AID 434989;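 active means inhibition above its plate's threshold, mean inhibition of all tested compounds on the plate plus 3 SD, cut at about 37% in these data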;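 further: 0% = orexin A challenge wells and 100% = SB-334867-A antagonist wells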
OX1R antag-2: blocks the human orexin 1 receptor | OX1R-expressing cells, FRET antagonist read-out | 330,000 tested, 1.8% active | inhibition, % at 6.6 µM; in the data active means inhibition mostly above about 38%, no sharp cut-off; inactive means mostly below about 40%;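 further: 0% = agonist challenge alone and 100% = reference antagonist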
GPR7 antag: human neuropeptides B/W receptor 1 antagonism | P48145 | GPR7-expressing cells, fluorescence antagonist assay | inhibition, % at 4.4 µM | 290,000 tested, 1.1% active; in the data active means inhibition above about 16%, passing the limit was not always enough;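 further: cells stimulated with the agonist NPW; 0% = agonist with vehicle and 100% = vehicle without agonist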
Target sequence (P48145 whole entry, looked up): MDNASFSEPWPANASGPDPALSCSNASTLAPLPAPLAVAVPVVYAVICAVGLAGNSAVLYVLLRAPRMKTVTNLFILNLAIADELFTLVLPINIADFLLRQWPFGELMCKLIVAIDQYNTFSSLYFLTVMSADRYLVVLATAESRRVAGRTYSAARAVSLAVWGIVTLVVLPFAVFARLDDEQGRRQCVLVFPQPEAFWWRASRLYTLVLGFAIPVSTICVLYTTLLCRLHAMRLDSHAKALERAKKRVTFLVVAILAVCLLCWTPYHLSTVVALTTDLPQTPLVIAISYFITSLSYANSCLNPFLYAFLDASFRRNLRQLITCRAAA
TAAR1 antag: human TAAR1 antagonism; CHO RD-HGA16 TAAR1, Fluo-8 calcium fluorescence, antagonist; inhibition, % at 3 µM; 360,000 tested, 1.5% active; AID 624466;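 active means inhibition above a per-plate cutoff, the mean inhibition of test compounds on that plate plus 3 SD, cut at about 49% in these data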;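 further: 0% = DMSO plus EC80 beta-PEA response and 100% = DMSO alone without agonist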
Target sequence (Q96RJ0 whole entry, looked up): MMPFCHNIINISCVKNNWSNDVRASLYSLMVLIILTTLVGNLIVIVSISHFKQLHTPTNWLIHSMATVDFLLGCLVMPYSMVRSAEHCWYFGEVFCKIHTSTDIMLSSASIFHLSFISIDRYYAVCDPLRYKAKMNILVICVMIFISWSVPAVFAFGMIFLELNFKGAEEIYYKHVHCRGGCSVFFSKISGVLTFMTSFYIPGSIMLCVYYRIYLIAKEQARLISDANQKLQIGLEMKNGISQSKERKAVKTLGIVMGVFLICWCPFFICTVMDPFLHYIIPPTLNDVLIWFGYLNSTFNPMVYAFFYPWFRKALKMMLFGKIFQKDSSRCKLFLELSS
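Material: CHO RD-HGA16 cells bearing hTAAR1; compound dosing: one-point dosing, 3 µM nominal final; schedule: dye loading 75 min at 37 °C, then 30 min room temperature; measured by: calcium fluorescence with Fluo-8; control set: vehicle and agonist controls; replication: n of 1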
TAAR1 ag: human TAAR1 agonism | Q96RJ0 | CHO RD-HGA16 TAAR1, Fluo-8 calcium fluorescence; vehicle wells 0%, saturating PEA agonist 100% | activation, % at 3 µM | 360,000 tested, 0.99% active | AID 624467;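 active means activation above the mean activation of all test compounds in the run plus 3 SD, cut at about 38% in these data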
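System: CHO-derived RD-HGA16 cells with stable Gα16 and human TAAR1 / Times: 17-24 h plating, Fluo-8 75 min 37 °C, 30 min RT / Technique: calcium-sensitive Fluo-8 signal, excitation 470-495, emission 515-575 nm / Measure: % activation relative to PEA EC100 response / Benchmarks: DMSO and PEA EC100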
CHO parental Ca: signal in parental CHO cells, OX1R antagonist counter-screen; parental CHO-K1, ATP-induced calcium, Fluo-8 fluorescence; inhibition, % at 5.6 µM; 330,000 tested, 0.63% active; AID 463079;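 active means inhibition above that plate's mean sample inhibition plus 3 SD, cut at about 26% in these data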;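 further: 0% = ATP-challenged DMSO wells and 100% = DMSO wells without ATP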
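Measured by: calcium-sensitive Fluo-8 fluorescence / Test system: CHO parental line / Controls: ATP-challenged DMSO wells low, unchallenged DMSO wells high / Measure: % inhibition / Compound: single nominal dose of 5.6 µM per compound / Replicates: single well per compound, no replicates / Reagent: ATP as calcium-mobilizing challenge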
The depositor's hits bear a star.

Results for Cc1ccc(NC(=O)COc2ccc(N(C)C(=O)C(C)(C)C)cc2)cc1S(=O)(=O)N1CCCCC1 ?
OX1R antag-1: 72.8*; OX1R antag-2: 19.8; TAAR1 antag: 51.9*; TAAR1 ag: 10.2; CHO parental Ca: 77.9*

What do the screens show for `Cc1cc(C)n(C(=O)/C(C#N)=N/Nc2cc(Cl)cc(Cl)c2)n1`?
OX1R antag-1: 58.8*; OX1R antag-2: 59.5*; GPR7 antag: 5.2; CHO parental Ca: 74.9*

How did CCOc1ccc2[nH]c(C(=O)N/N=C/c3cc(OC)c(OC)c(OC)c3)cc2c1 do in these assays?
OX1R antag-1: -23.3; OX1R antag-2: 3.1; GPR7 antag: -12.0; TAAR1 antag: 43.5; TAAR1 ag: 14.6; CHO parental Ca: -11.4

Results for CCS(=O)(=O)c1nc(S(=O)(=O)c2ccc(Cl)cc2)c(N2CCc3ccccc3C2)s1 ?
OX1R antag-1: -8.4; OX1R antag-2: 6.0; GPR7 antag: -9.4; TAAR1 antag: -18.8; TAAR1 ag: 2.9; CHO parental Ca: -2.0

Results for O=C(CCN1C(=O)/C(=C/c2ccccc2Cl)SC1=S)Nc1ccccn1 ?
OX1R antag-1: -40.2; OX1R antag-2: 65.2*; GPR7 antag: -40.4; TAAR1 antag: 45.4; TAAR1 ag: 5.2; CHO parental Ca: -12.8

Results for c1ccc(-c2nc(NCc3cccnc3)c3ccccc3n2)cc1 ?
OX1R antag-1: 8.6; OX1R antag-2: 48.5*; GPR7 antag: 11.1; CHO parental Ca: -10.5

How did CC(C)C[C@@H](CN1CCC[C@@H]1CN1C(=S)NC[C@@H]1Cc1ccc(O)cc1)N1C[C@H](Cc2ccc(O)cc2)N(CC2CCCCC2)C1=S do in these assays?
TAAR1 antag: -35.2; TAAR1 ag: -1.7

How did CC(=O)c1cccc(NC(=O)C2CC(=O)N(Cc3ccccc3)C2)c1 (stereo unspecified) do in these assays?
OX1R antag-1: -18.1; OX1R antag-2: 8.5; GPR7 antag: -9.8; TAAR1 antag: 8.2; TAAR1 ag: 1.0; CHO parental Ca: 8.2

What do the screens show for `C#CCN(C[C@H]1[C@H](OC(=O)NCc2ccccc2F)[C@H](OC(=O)NCc2ccccc2F)C[C@H]2C(=O)N(c3ccccc3)C(=O)[C@@H]12)S(=O)(=O)c1ccc(C)cc1`?
TAAR1 antag: 8.8; TAAR1 ag: 1.6

What do the screens show for `O=C(O)c1ccc(-n2c(/C=C/c3ccccc3)nc3ccccc3c2=O)cc1`?
OX1R antag-1: 3.5; OX1R antag-2: 37.4*; GPR7 antag: -21.1; TAAR1 antag: 34.8; TAAR1 ag: 4.6; CHO parental Ca: 8.4

Results for CCn1c(=O)cc(OCC(=O)Nc2ccc3c(c2)OCCO3)c2ccccc21 ?
OX1R antag-1: -15.2; OX1R antag-2: 9.7; GPR7 antag: -2.7; TAAR1 antag: 8.4; TAAR1 ag: 17.2; CHO parental Ca: -3.4

How did CC(=O)Nc1ccc(S(=O)(=O)N2CCN(CC(=O)N3CCOCC3)CC2)cc1 do in these assays?
OX1R antag-1: 4.1; OX1R antag-2: -0.1; GPR7 antag: 20.0*; TAAR1 antag: -3.1; TAAR1 ag: 0.4; CHO parental Ca: -9.5

Results for Cn1c(=O)c(C(=O)Nc2ncccc2O)c(O)c2ccccc21 ?
OX1R antag-1: 26.8; OX1R antag-2: 16.9; GPR7 antag: 5.4; TAAR1 antag: 6.5; TAAR1 ag: 5.9; CHO parental Ca: 47.8*

How did CN=C1C([N+](=O)[O-])=CC=C2C1=NC1(CCCCC1)N2O do in these assays?
OX1R antag-1: -7.0; OX1R antag-2: 49.6*; GPR7 antag: -10.1; TAAR1 antag: 15.7; TAAR1 ag: -2.4; CHO parental Ca: -3.9

How did CCc1noc(C)c1C(=O)NCCN1C(=O)S/C(=C\c2ccccc2F)C1=O do in these assays?
TAAR1 antag: 11.4; TAAR1 ag: 10.8

Results for COC(=O)C1=C(C)NC2=C(C(=O)CC(c3cccs3)C2)C1c1ccsc1 (stereo unspecified) ?
OX1R antag-1: -20.6; OX1R antag-2: 22.1; GPR7 antag: 21.8*; TAAR1 antag: 3.3; TAAR1 ag: 10.1; CHO parental Ca: -9.7

Results for COc1ccccc1CCn1cnc(-c2cccc(Br)c2)c1CC(C)C ?
TAAR1 antag: 29.6; TAAR1 ag: 21.9

What do the screens show for `O=C(C(=O)N1CCC(CNC(=O)c2sc3ccccc3c2Cl)CC1)c1cccs1`?
TAAR1 antag: -13.7; TAAR1 ag: 3.1

How did CCOC(=O)c1cccc(NC(=O)CCS(=O)(=O)c2cccs2)c1 do in these assays?
OX1R antag-1: -26.5; OX1R antag-2: 17.0; GPR7 antag: -1.4; TAAR1 antag: -9.3; TAAR1 ag: 2.9; CHO parental Ca: -11.6

How did COCc1[nH]nc2c1C(c1ccc3c(c1)OCO3)N(Cc1ccccc1)C2=O (stereo unspecified) do in these assays?
TAAR1 antag: 9.1; TAAR1 ag: 0.8

What do the screens show for `N#CC1=C(N)Nc2ncnn2C1c1ccc([N+](=O)[O-])cc1` (stereo unspecified)?
OX1R antag-1: -30.1; OX1R antag-2: 68.8*; GPR7 antag: -9.2; TAAR1 antag: -1.5; TAAR1 ag: 1.9; CHO parental Ca: 5.0

How did CCC(C)(C)C1CCc2[nH]nc(C(=O)NCCCNC(=O)OC(C)(C)C)c2C1 (stereo unspecified) do in these assays?
OX1R antag-1: -15.1; OX1R antag-2: 13.5; TAAR1 antag: 3.7; TAAR1 ag: 5.1; CHO parental Ca: -4.2

What do the screens show for `O=C(NC1CCCCC1)C(c1ccco1)N(Cc1cccs1)C(=O)Cn1nnc2ccccc21` (stereo unspecified)?
OX1R antag-1: -9.4; OX1R antag-2: 5.3; GPR7 antag: 21.6*; TAAR1 antag: 20.2; TAAR1 ag: 8.1; CHO parental Ca: -28.5

Results for CC(=O)c1ccc(Sc2nnnn2-c2ccccc2)c([N+](=O)[O-])c1 ?
OX1R antag-1: -4.4; OX1R antag-2: 47.8; GPR7 antag: -2.5; TAAR1 antag: -9.1; TAAR1 ag: 7.2; CHO parental Ca: 1.7

Results for O=C(/C=C/c1ccc([N+](=O)[O-])s1)N1CCCC1 ?
OX1R antag-1: -17.7; OX1R antag-2: 51.6*; GPR7 antag: -2.9; TAAR1 antag: -0.6; TAAR1 ag: 3.9; CHO parental Ca: -15.3

How did COc1ccc(CCNc2nc(-c3ccc(O)cc3)cs2)cc1OC do in these assays?
OX1R antag-1: 61.0*; OX1R antag-2: 32.1*; GPR7 antag: -13.3; TAAR1 antag: 29.3; TAAR1 ag: 6.1; CHO parental Ca: 58.1*

What do the screens show for `CCn1c(SCC(=O)N(C)CC(=O)Nc2cccc(OC)c2)nnc1-c1ccco1`?
OX1R antag-1: -10.8; OX1R antag-2: 40.3*; TAAR1 antag: -6.3; TAAR1 ag: 1.0; CHO parental Ca: -8.9

Results for COc1ccc2cc(-c3ccccc3)c(=O)oc2c1 ?
OX1R antag-1: -18.8; OX1R antag-2: 8.4; GPR7 antag: 0.7; TAAR1 antag: -15.6; TAAR1 ag: 5.5; CHO parental Ca: -3.5

Results for CCN(CC)C(=O)CSc1nc(Cc2ccccc2)nc2ccccc12 ?
GPR7 antag: -11.4; TAAR1 antag: -7.2; TAAR1 ag: 2.7

Results for N#C/C(C(=O)NCCc1ccccc1)=C1/N=C(NC(=O)c2cccs2)c2ccccc21 ?
OX1R antag-1: -24.5; OX1R antag-2: 23.4; GPR7 antag: 6.3; TAAR1 antag: -4.6; TAAR1 ag: 8.2; CHO parental Ca: -24.5
